Source: ChEMBL document CHEMBL4689842, “EUbOPEN Chemogenomics Library wave 1” (2021)

Experiments:
[1] = tested on: U2OS; assay: Multiplex assay against U2OS; assay type: toxicity, cell-based; settings: human
Procedure, shortened: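 Live cells were stained at seeding with Hoechst33342, BioTracker Green Microtubule Cytoskeleton Dye, MitoTracker Red and Annexin V Alexa Fluor 680. Following compound addition, they were imaged on a CQ1 microscope at 37°C and 5% CO2 and gated by CellPathfinder machine learning into Hoechst high-intensity objects or normal cells, with normal cells split into healthy, pyknosed or fragmented nuclei and pyknosed cells into mitotic or apoptotic. Tubulin, mitochondrial-mass and membrane-permeability phenotypes are per cents of healthy-nucleus cells.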

[2] = tested on: HEK-293T; assay: Incucyte cell viability with HEK293T; assay type: toxicity, cell-based; settings: human, 10 µM, compound concentration 10 uM; also: filed as whole numbers so only -1 and 0 and 1 occur
[3] = 12 h, 1 µM, compound concentration 1 uM, replicate 1
[4] = 12 h, 1 µM, compound concentration 1 uM, replicate 2
[5] = 12 h, 10 µM, compound concentration 10 uM, replicate 1
[6] = 12 h, 10 µM, compound concentration 10 uM, replicate 2
[7] = 24 h, 1 µM, compound concentration 1 uM, replicate 1
[8] = 24 h, 1 µM, compound concentration 1 uM, replicate 2
[9] = 24 h, 10 µM, compound concentration 10 uM, replicate 1
[10] = 24 h, 10 µM, compound concentration 10 uM, replicate 2
[11] = 48 h, 1 µM, compound concentration 1 uM, replicate 1
[12] = 48 h, 1 µM, compound concentration 1 uM, replicate 2
[13] = 48 h, 10 µM, compound concentration 10 uM, replicate 1
[14] = 48 h, 10 µM, compound concentration 10 uM, replicate 2

SMILES: Cl.NC[C@@H]1O[C@H](C23CC4CC(CC(C4)C2)C3)Cc2c1ccc(O)c2O
- Population Apoptotic (%) [1, 3]: 60%
- Population Fragmented Nuclei (%) [1, 3]: 10%
- Population Healthy Nuclei (%) [1, 3]: 80%
- Population Hoechst High Intensity Objects (%) [1, 3]: 7%
- Population Membrane Permeable-Phenotype (%) [1, 3]: 5%
- Population Mitochondria Different-Phenotype (%) [1, 3]: 11%
- Population Mitotic Cells (%) [1, 3]: 40%
- Population Normal (%) [1, 3]: 92%
- Population Pyknosed Nuclei (%) [1, 3]: 9%
- Population Tubulin-Different-Phenotype (%) [1, 3]: 6%
- Total Cell Count [1, 3]: 116
- Population Apoptotic (%) [1, 4]: 0%
- Population Fragmented Nuclei (%) [1, 4]: 6%
- Population Healthy Nuclei (%) [1, 4]: 91%
- Population Hoechst High Intensity Objects (%) [1, 4]: 3%
- Population Membrane Permeable-Phenotype (%) [1, 4]: 2%
- Population Mitochondria Different-Phenotype (%) [1, 4]: 9%
- Population Mitotic Cells (%) [1, 4]: 100%
- Population Normal (%) [1, 4]: 96%
- Population Pyknosed Nuclei (%) [1, 4]: 2%
- Population Tubulin-Different-Phenotype (%) [1, 4]: 10%
- Total Cell Count [1, 4]: 95
- Population Apoptotic (%) [1, 5]: 37%
- Population Fragmented Nuclei (%) [1, 5]: 31%
- Population Healthy Nuclei (%) [1, 5]: 36%
- Population Hoechst High Intensity Objects (%) [1, 5]: 8%
- Population Membrane Permeable-Phenotype (%) [1, 5]: 3%
- Population Mitochondria Different-Phenotype (%) [1, 5]: 13%
- Population Mitotic Cells (%) [1, 5]: 62%
- Population Normal (%) [1, 5]: 92%
- Population Pyknosed Nuclei (%) [1, 5]: 31%
- Population Tubulin-Different-Phenotype (%) [1, 5]: 5%
- Total Cell Count [1, 5]: 150
- Population Apoptotic (%) [1, 6]: 52%
- Population Fragmented Nuclei (%) [1, 6]: 39%
- Population Healthy Nuclei (%) [1, 6]: 32%
- Population Hoechst High Intensity Objects (%) [1, 6]: 10%
- Population Membrane Permeable-Phenotype (%) [1, 6]: 9%
- Population Mitochondria Different-Phenotype (%) [1, 6]: 22%
- Population Mitotic Cells (%) [1, 6]: 47%
- Population Normal (%) [1, 6]: 89%
- Population Pyknosed Nuclei (%) [1, 6]: 27%
- Population Tubulin-Different-Phenotype (%) [1, 6]: 27%
- Total Cell Count [1, 6]: 76
- Population Apoptotic (%) [1, 7]: 46%
- Population Fragmented Nuclei (%) [1, 7]: 11%
- Population Healthy Nuclei (%) [1, 7]: 79%
- Population Hoechst High Intensity Objects (%) [1, 7]: 7%
- Population Membrane Permeable-Phenotype (%) [1, 7]: 2%
- Population Mitochondria Different-Phenotype (%) [1, 7]: 3%
- Population Mitotic Cells (%) [1, 7]: 53%
- Population Normal (%) [1, 7]: 92%
- Population Pyknosed Nuclei (%) [1, 7]: 9%
- Population Tubulin-Different-Phenotype (%) [1, 7]: 9%
- Total Cell Count [1, 7]: 146
- Population Apoptotic (%) [1, 8]: 42%
- Population Fragmented Nuclei (%) [1, 8]: 8%
- Population Healthy Nuclei (%) [1, 8]: 85%
- Population Hoechst High Intensity Objects (%) [1, 8]: 2%
- Population Membrane Permeable-Phenotype (%) [1, 8]: 5%
- Population Mitochondria Different-Phenotype (%) [1, 8]: 10%
- Population Mitotic Cells (%) [1, 8]: 57%
- Population Normal (%) [1, 8]: 97%
- Population Pyknosed Nuclei (%) [1, 8]: 6%
- Population Tubulin-Different-Phenotype (%) [1, 8]: 12%
- Total Cell Count [1, 8]: 114
- Population Apoptotic (%) [1, 9]: 76%
- Population Fragmented Nuclei (%) [1, 9]: 38%
- Population Healthy Nuclei (%) [1, 9]: 33%
- Population Hoechst High Intensity Objects (%) [1, 9]: 6%
- Population Membrane Permeable-Phenotype (%) [1, 9]: 7%
- Population Mitochondria Different-Phenotype (%) [1, 9]: 7%
- Population Mitotic Cells (%) [1, 9]: 23%
- Population Normal (%) [1, 9]: 93%
- Population Pyknosed Nuclei (%) [1, 9]: 27%
- Population Tubulin-Different-Phenotype (%) [1, 9]: 17%
- Total Cell Count [1, 9]: 161
- Population Apoptotic (%) [1, 10]: 92%
- Population Fragmented Nuclei (%) [1, 10]: 50%
- Population Healthy Nuclei (%) [1, 10]: 29%
- Population Hoechst High Intensity Objects (%) [1, 10]: 18%
- Population Membrane Permeable-Phenotype (%) [1, 10]: 26%
- Population Mitochondria Different-Phenotype (%) [1, 10]: 26%
- Population Mitotic Cells (%) [1, 10]: 7%
- Population Normal (%) [1, 10]: 81%
- Population Pyknosed Nuclei (%) [1, 10]: 20%
- Population Tubulin-Different-Phenotype (%) [1, 10]: 26%
- Total Cell Count [1, 10]: 80
- Population Apoptotic (%) [1, 11]: 33%
- Population Fragmented Nuclei (%) [1, 11]: 8%
- Population Hoechst High Intensity Objects (%) [1, 11]: 6%
- Population Membrane Permeable-Phenotype (%) [1, 11]: 0%
- Population Mitochondria Different-Phenotype (%) [1, 11]: 14%
- Population Mitotic Cells (%) [1, 11]: 66%
- Population Normal (%) [1, 11]: 93%
- Population Pyknosed Nuclei (%) [1, 11]: 9%
- Population Tubulin-Different-Phenotype (%) [1, 11]: 12%
- Total Cell Count [1, 11]: 198
- Population Apoptotic (%) [1, 12]: 57%
- Population Fragmented Nuclei (%) [1, 12]: 11%
- Population Healthy Nuclei (%) [1, 12]: 82%
- Population Hoechst High Intensity Objects (%) [1, 12]: 3%
- Population Membrane Permeable-Phenotype (%) [1, 12]: 3%
- Population Mitochondria Different-Phenotype (%) [1, 12]: 21%
- Population Mitotic Cells (%) [1, 12]: 42%
- Population Normal (%) [1, 12]: 96%
- Population Pyknosed Nuclei (%) [1, 12]: 5%
- Population Tubulin-Different-Phenotype (%) [1, 12]: 13%
- Total Cell Count [1, 12]: 127
- Population Apoptotic (%) [1, 13]: 84%
- Population Fragmented Nuclei (%) [1, 13]: 33%
- Population Healthy Nuclei (%) [1, 13]: 33%
- Population Hoechst High Intensity Objects (%) [1, 13]: 13%
- Population Membrane Permeable-Phenotype (%) [1, 13]: 20%
- Population Mitochondria Different-Phenotype (%) [1, 13]: 16%
- Population Mitotic Cells (%) [1, 13]: 16%
- Population Normal (%) [1, 13]: 86%
- Population Pyknosed Nuclei (%) [1, 13]: 32%
- Population Tubulin-Different-Phenotype (%) [1, 13]: 37%
- Total Cell Count [1, 13]: 180
- Population Apoptotic (%) [1, 14]: 91%
- Population Fragmented Nuclei (%) [1, 14]: 50%
- Population Healthy Nuclei (%) [1, 14]: 27%
- Population Hoechst High Intensity Objects (%) [1, 14]: 34%
- Population Membrane Permeable-Phenotype (%) [1, 14]: 80%
- Population Mitochondria Different-Phenotype (%) [1, 14]: 53%
- Population Mitotic Cells (%) [1, 14]: 8%
- Population Normal (%) [1, 14]: 65%
- Population Pyknosed Nuclei (%) [1, 14]: 22%
- Population Tubulin-Different-Phenotype (%) [1, 14]: 66%
- Total Cell Count [1, 14]: 82
- Growth Rate ([2]; 0 h, replicate number 2, timepoint 0 hours): 1
- Growth Rate ([2]; 6 h, replicate number 1, timepoint 6 hours): 0
- Growth Rate ([2]; 12 h, replicate number 1, timepoint 12 hours): 0
- Growth Rate ([2]; 18 h, replicate number 1, timepoint 18 hours): 0
- Growth Rate ([2]; 24 h, replicate number 1, timepoint 24 hours): 0
